Laboratory results published in ChEMBL document CHEMBL1126618, “Epoxysuccinyl dipeptides as selective inhibitors of cathepsin B” (J Med Chem, 1993).

Columns and labels:
Rattus norvegicus = species: Rattus norvegicus; assay: Second order rate constant for inactivation of rat cathepsin B; conditions: in vitro
Summary of the method: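 Recombinant rat cathepsin B expressed in yeast, activated 15 min on ice in buffer containing 1 mM DTT. Continuous assay at pH 6.0: 50 mM phosphate, 200 mM NaCl, 5 mM EDTA, 10% v/v acetonitrile, 0.5 mM DTT. Substrate CbzPheArgMCA; fluorescence (ex 380, em 440 nm) followed until complete inactivation (typically 5–30 min) to obtain first-order kobs.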

papain (Carica papaya) = papain (Carica papaya) (UniProt P00784); assay: Second order rate constant for inactivation of papain; conditions: in vitro
[1] = ratio of cathepsin B/papain
Summary of the method: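 Both enzymes were run in a continuous CbzPheArgMCA fluorescence assay in 50 mM phosphate, 200 mM NaCl, 5 mM EDTA and 10% acetonitrile. Recombinant rat cathepsin B was run at pH 6.0 with 0.5 mM DTT. Papain was run at pH 6.5. In each case kobs was followed until complete inactivation.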

SMILES | kinact/Ki (Rattus norvegicus) [M⁻¹ s⁻¹] | kinact/Ki (papain (Carica papaya)) [M⁻¹ s⁻¹] | Ratio [1]
CCOC(=O)[C@H]1O[C@H]1C(=O)N[C@@H](CC(C)C)C(=O)N1CCC[C@H]1C(=O)O | 13800 | 760 | 18
CC(C)CNC(=O)[C@H]1O[C@H]1C(=O)N[C@@H](CC(C)C)C(=O)N1CCC[C@H]1C(=O)O | 52000 | 558 | 93
CC(C)C[C@H](NC(=O)[C@@H]1O[C@@H]1C(=O)O)C(=O)N1CCC[C@H]1C(=O)OCc1ccccc1 | 8700 | 176000 | 0.05
CCOC(=O)[C@H]1O[C@H]1C(=O)N[C@@H](CC(C)C)C(=O)N1CCC[C@H]1C(=O)OCc1ccccc1 | 30 | 110 | 0.3
CC(C)CNC(=O)[C@H]1O[C@H]1C(=O)N[C@@H](CC(C)C)C(=O)N1CCC[C@H]1C(=O)OCc1ccccc1 | 206 | 2070 | 0.1
CC(C)C[C@H](NC(=O)[C@@H]1O[C@@H]1C(=O)O)C(=O)N1CCC[C@H]1C(=O)O | 2200 | 30000 | 0.07
